The source of these data is ChEMBL document CHEMBL1759908, “Design, synthesis and potential 6 Hz psychomotor seizure test activity of some novel 2-(substituted)-3-{[substituted]amino}quinazolin-4(3H)-one” (Eur J Med Chem, 2011).

Usually TD50 stands for the 50% point of the dose-response relation for the toxic effect studied. The term logP denotes the decadic logarithm of the partition coefficient of the neutral form, usually between octanol and water. A low value points to a more hydrophilic compound. The ED50 is the dose that gives a 50% effect, or the effect in half of the subjects. A lower ED50 goes with greater potency.

The nature of data set [1]: Toxicity in ip dosed CF1 mouse after 0.5 hr. In kind it is organism-based. The note with it: in vivo. The essentials: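 Quantitative toxicity test in male CF-1 mice dosed i.p. (0.5% methylcellulose suspension) at 50, 100, 200 and 350 mg/kg, eight mice per dose. Motor impairment was scored at 0.5 h and TD50 derived from the number of toxic mice over the number tested.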

For data set [2], the system named is Mus musculus. The data set can be described thus: Anticonvulsant activity in CF1 mouse assessed as protection against 32 mA-current- for 3 secs induced seizure at 100 mg/kg, ip after 4 hrs by 6Hz psychomotor seizure test. Format: functional, organism-based. On the set-up: dose 100 mg/kg. An outline of the steps:
(§1)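 Male CF-1 mice (18-25 g) received 100 mg/kg i.p. as a suspension in 0.5% methylcellulose. At 0.25, 0.5, 1.0, 2.0 and 4.0 h, four mice per time point were stimulated through corneal electrodes (32 mA, 3 s, 6 Hz). Mice without psychomotor seizure behaviour were counted as protected. Results are reported as number protected over number tested.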

The subject of data set [3] is Mus musculus. The data set can be described thus: Anticonvulsant activity in CF1 mouse assessed as protection against 32 mA-current- for 3 secs induced seizure at 100 mg/kg, ip after 0.5 hr by 6Hz psychomotor seizure test. In kind it is functional. The essentials:
as §1

The nature of data set [4]: Lipophilicity, log P of the compound in octanol-phosphate buffer. Format: physicochemical. The essentials: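 Experimental log P was measured by octanol-phosphate buffer partition. The mixture stood 24 h at room temperature and was then equilibrated 6 h in a separating funnel. Phases were separated and membrane-filtered, and drug in the aqueous phase was quantified by UV spectroscopy.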

In data set [5] the test system is Mus musculus. The data set can be described thus: Anticonvulsant activity in CF1 mouse assessed as protection against 32 mA-current- for 3 secs induced seizure at 100 mg/kg, ip after 0.25 hr by 6Hz psychomotor seizure test. The note with it: route intraperitoneal. In kind it is functional. An outline of the steps:
as §1

Data set [6] has as its system Mus musculus. The data set can be described thus: Neurotoxicity in CF1 mouse assessed as minimal motor impairment at 100 mg/kg, ip after 1 min by rotarod test. The following applies: in vivo. On the set-up: dose 100 mg/kg, route intraperitoneal. Format: toxicity, organism-based. An outline of the steps:
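Neurotoxicity was scored as minimal motor impairment on the rotarod. Male CF-1 mice (18-25 g) received 100 mg/kg i.p. as a 0.5% methylcellulose suspension. Results are given as number toxic over number tested.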

The subject of data set [7] is Mus musculus. The data set can be described thus: Anticonvulsant activity in CF1 mouse assessed as protection against 32 mA-current- for 3 secs induced seizure at 100 mg/kg, ip after 2 hrs by 6Hz psychomotor seizure test. Format: functional. The note with it: route intraperitoneal. An outline of the steps: as §1
Data set [8] in a line: Neuroprotective activity against N-methyl-D-aspartate induced toxicity in hippocampus slices after 4 hrs propidium iodide staining. Format: functional, tissue-based. The essentials: (§2)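 Organotypic hippocampal slice cultures were exposed to NMDA or kainic acid alone, or with the investigational compound, in the presence of propidium iodide. Cell death was read as propidium iodide fluorescence intensity and compared with slices given excitotoxin alone.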

Data set [9] has as its system Mus musculus. The data set can be described thus: Anticonvulsant activity against 32 mA-current- for 3 secs induced seizure in ip dosed CF1 mouse after 0.5 hr by 6Hz psychomotor seizure test. In kind it is functional. An outline of the steps:
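Quantitative 6 Hz test in male CF-1 mice. The compound was suspended in 0.5% methylcellulose and given i.p. at 50, 100, 200 and 350 mg/kg, eight mice per dose. Mice were stimulated through corneal electrodes (32 mA, 3 s) at a 0.5 h time of peak effect. ED50 was derived from the number of mice protected per dose.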

Data set [10] in a line: Neuroprotective activity against kainic acid induced toxicity in hippocampus slices after 4 hrs propidium iodide staining. Format: functional, tissue-based. An outline of the steps: as §2
The subject of data set [11] is Mus musculus. In words: Anticonvulsant activity in CF1 mouse assessed as protection against 32 mA-current- for 3 secs induced seizure at 100 mg/kg, ip after 1 hr by 6Hz psychomotor seizure test. The note with it: route intraperitoneal. In kind it is functional. An outline of the steps: as §1

Active and inactive are the calls of the source. The rule behind the calls is not given here.

Consider `Cc1cc(Oc2ccc(/C=N/n3c(-c4ccccc4)nc4ccccc4c3=O)cc2)ccc1Cl`, for which the TD50 at 0.5 h in data set [1] was > 350 mg/kg. Also, the result (in the data set on Mus musculus [2]; in data set [8]; in data set [10]) was inactive. Further, the result with Mus musculus [3] was Active. The Activity in the data set with Mus musculus [3] (route intraperitoneal) is recorded as 100%; in the data set with Mus musculus [5] it was 75%; in the data set on Mus musculus [6], “Non-toxic”; in the data set on Mus musculus [7], 25%; with Mus musculus [11] it was 25%. Besides, the logP in data set [4] is 6.52. Besides, the ED50 with Mus musculus [9] was > 350 mg/kg.
